Results collected from several papers.
gag-pol reverse transcriptase: Gag-Pol polyprotein, reverse transcriptase (gag-pol, Human immunodeficiency virus 1, UniProt P03366)
LATS1: Serine/threonine-protein kinase LATS1 (LATS1, Homo sapiens, UniProt O95835)
CA1: Carbonic anhydrase 1 (CA1, Homo sapiens, UniProt P00915)
SLC18A2: Synaptic vesicular amine transporter (SLC18A2, Homo sapiens, UniProt Q05940)
ACKR3: Atypical chemokine receptor 3 (ACKR3, Homo sapiens, UniProt P25106)
UGT1A4: UDP-glucuronosyltransferase 1A4 (UGT1A4, Homo sapiens, UniProt P22310)
CYP2C19: Cytochrome P450 2C19 (CYP2C19, Homo sapiens, UniProt P33261)
CA2: Carbonic anhydrase 2 (CA2, Homo sapiens, UniProt P00918)
ERBB2: Receptor tyrosine-protein kinase erbB-2 (ERBB2, Homo sapiens, UniProt P04626)

Structure (SMILES) | target | test | test system | conditions | IC50
CCOC(=O)c1c(NCCC(C)C)c2c([nH]c1=O)CCC2 | gag-pol reverse transcriptase | enzyme activity, inhibitor | – | – | 88.7 µM
OC1(c2ccc(-c3ccnc4[nH]cc(F)c34)cc2)CCCNCC1 (stereo not shown) | LATS1 | enzyme activity, inhibitor, radiometric | – | – | 0.017 µM
CC(C)[C@H](N)C(=O)OCCOCn1cnc2c(=O)[nH]c(N)nc21 | CA1 | enzyme activity, inhibitor, absorbance | – | pH 7.4 | 12.8 µM
OCCN1CCN(CCCN2c3ccccc3Sc3ccc(C(F)(F)F)cc32)CC1 | SLC18A2 | transporter uptake, inhibitor | – | – | 2.34 µM
NC(=O)c1nnn(Cc2cc(Cl)c(C(=O)c3ccc(Cl)cc3)c(Cl)c2)c1N | Delta-type opioid receptor (OPRD1, Homo sapiens, UniProt P41143) | cAMP, antagonist | – | – | 1.09 µM
Cc1cc(-c2ccnc3[nH]cc(F)c23)ccc1[C@@]1(O)[C@H](C)CNC[C@@H]1C | LATS1 | target engagement in cells, BRET | – | – | 0.078 µM
CCOC(=O)c1c(NC(CC)CO)c2c([nH]c1=O)CCC2 (stereo not shown) | gag-pol reverse transcriptase | enzyme activity, inhibitor | – | – | > 100 µM
C[C@@H]1CNC[C@H](C)[C@@]1(O)c1ccc(-c2ccnc3[nH]cc(F)c23)cc1 | LATS1 | target engagement in cells, BRET | – | – | 0.518 µM
CC(C)(C)NC(=O)C1CCN(Cc2cccc(NC(=O)c3ccc(F)cc3)c2)CC1 | ACKR3 | ligand displacement, BRET | – | – | 0.0631 µM
CCOC(=O)c1c(NCC(C)C)c2c([nH]c1=O)CCC2 | gag-pol reverse transcriptase | enzyme activity, inhibitor | – | – | 33.9 µM
C[C@H]1[C@H](C)CC[C@]2(C(=O)O)CC[C@]3(C)C(=CC[C@@H]4[C@@]5(C)C[C@@H](O)[C@H](O)C(C)(C)[C@@H]5CC[C@]43C)[C@H]12 | UGT1A4 | enzyme activity, inhibitor | human, liver microsomes | – | 2.66 µM
CC[C@H]1OC(=O)[C@H](C)[C@@H](O[C@H]2C[C@@](C)(OC)[C@@H](O)[C@H](C)O2)[C@H](C)[C@@H](O[C@@H]2O[C@H](C)C[C@H](N(C)C)[C@H]2O)[C@](C)(O)C[C@@H](C)CN(C)[C@H](C)[C@@H](O)[C@]1(C)O | CA1 | enzyme activity, inhibitor, absorbance | – | pH 7.4 | 15 µM
OCc1ccc(-c2nn(Cc3ccccc3)c3ccccc23)o1 | CYP2C19 | enzyme activity, inhibitor | human, liver microsomes | – | 3.3 µM
Clc1ccc(C2(c3ccc(-c4cn[nH]c4)cc3)CCNCC2)cc1 | LATS1 | target engagement in cells, BRET | – | – | 8.87 µM
Nc1ccc(S(=O)(=O)c2ccc(N)cc2)cc1 | CA2 | enzyme activity, inhibitor, absorbance | – | pH 7.4 | 15 µM
O=C1CCc2ccc(OCCCCN3CCN(c4cccc(Cl)c4Cl)CC3)cc2N1 | SLC18A2 | transporter uptake, inhibitor, radiometric | – | cell membranes | 0.036 µM
OC1(c2ccc(-c3ccnc4[nH]cc(F)c34)cc2)CCNCC1 | LATS1 | target engagement in cells, BRET | – | – | 17.1 µM
Cc1ccc(OCC(=O)N[C@@H](Cc2c[nH]c3ccccc23)C(=O)OC(C)C)cc1 | CYP2C19 | enzyme activity, inhibitor | human, liver microsomes | 30 min | 31.5 µM
OC(Cn1cncn1)(Cn1cncn1)c1ccc(F)cc1F | CA1 | enzyme activity, inhibitor, absorbance | – | pH 7.4 | 11.1 µM
CCOC(=O)c1c(NCCC2CC2)c2c([nH]c1=O)CCC2 | gag-pol reverse transcriptase | enzyme activity, inhibitor | – | – | > 100 µM
CN(C)C(=O)c1cc2cnc(Nc3ccc(-c4ccc5c(=O)cc(N6CCOCC6)oc5c4)cc3)nc2n1C1CCCC1 | CYP2C19 | enzyme activity, inhibitor, fluorescence | – | pH 8 | 0.023 µM
CN1CCN(CCCN2c3ccccc3Sc3ccc(Cl)cc32)CC1 | SLC18A2 | transporter uptake, inhibitor | – | – | 3.72 µM
COc1cc(C)c(/C=C/C(C)=C/C=C/C(C)=C/C(=O)O)c(C)c1C | CA1 | enzyme activity, inhibitor, absorbance | – | pH 7.4 | 11.3 µM

Structure (SMILES) | target | test | test system | conditions | IC50
Cc1cc2c(cc1C)N[C@H](c1ccccc1)[C@@H](O)C(=O)N2 | ERBB2 | enzyme activity, inhibitor, ELISA | – | – | 0.023 µM
COc1ccnc(C[S+]([O-])c2nc3ccc(OC(F)F)cc3[nH]2)c1OC (stereo not shown) | CA2 | enzyme activity, inhibitor, absorbance | – | pH 7.4 | 13.8 µM
CCCNc1c2c([nH]c(=O)c1C(=O)OCC)CCC2 | gag-pol reverse transcriptase | enzyme activity, inhibitor | – | – | 76.4 µM
C[C@@H]1CC[C@@]2(OC1)O[C@H]1C[C@H]3[C@@H]4CC[C@H]5C[C@@H](O)CC[C@]5(C)[C@H]4CC(=O)[C@]3(C)[C@H]1[C@@H]2C | UGT1A4 | enzyme activity, inhibitor | human, liver microsomes | – | 2.23 µM
O=C(CCCN1CC=C(n2c(=O)[nH]c3ccccc32)CC1)c1ccc(F)cc1 | SLC18A2 | transporter uptake, inhibitor, radiometric | – | cell membranes | 0.154 µM
CC(C)(C(=O)O)c1ccc(C(O)CCCN2CCC(C(O)(c3ccccc3)c3ccccc3)CC2)cc1 (stereo not shown) | CA2 | enzyme activity, inhibitor, absorbance | – | pH 7.4 | 28.4 µM
CC(C)(C)NC(=O)C1CCN(Cc2cccc(/N=N/c3cccc(F)c3)c2)CC1 | ACKR3 | ligand displacement, BRET | – | – | 2 µM
CCCCCCNc1c2c([nH]c(=O)c1C(=O)OCC)CCC2 | gag-pol reverse transcriptase | enzyme activity, inhibitor | – | – | > 100 µM
CN1CCC(CNc2ccc3ncc(-c4cccc(OC(F)(F)F)c4)n3n2)CC1 | Alpha-2A adrenergic receptor (ADRA2A, Homo sapiens, UniProt P08913) | cAMP, antagonist | – | – | 5.17 µM
Fc1c[nH]c2nccc(-c3ccc(C4CCNCC4)cc3)c12 | LATS1 | enzyme activity, inhibitor, radiometric | – | – | 0.0088 µM
CC(C)=CCC/C(C)=C/CC/C(C)=C/Cc1c(O)cc(C)c(C(=O)O)c1O | Sodium channel protein type 2 subunit alpha (SCN2A, Homo sapiens, UniProt Q99250) | ion current, inhibitor, patch clamp | – | – | 1.61 µM
Cc1ccc(C(=O)Nc2ccc(CN3CCN(C)CC3)c(C(F)(F)F)c2)cc1C#Cc1cnc2cccnn12 | SLC18A2 | transporter uptake, inhibitor, radiometric | – | cell membranes | 0.7 µM
CC1=C(/C=C/C(C)=C/C=C/C(C)=C\C(=O)O)C(C)(C)CCC1 | CA1 | enzyme activity, inhibitor, absorbance | – | pH 7.4 | 8.47 µM
C=CCn1c(=O)c2cnc(Nc3ccc(N4CCN(C)CC4)cc3)nc2n1-c1ccc2c(n1)[C@@](O)(CC)CC2 | CYP2C19 | enzyme activity, inhibitor | – | – | 10 µM
CCOC(=O)c1c(N(CC)CC)c2c([nH]c1=O)CCC2 | gag-pol reverse transcriptase | enzyme activity, inhibitor | – | – | > 100 µM
CNC(=O)c1ccccc1Sc1ccc2c(/C=C/c3ccccn3)n[nH]c2c1 | SLC18A2 | transporter uptake, inhibitor | – | – | 8.2 µM
O=C1/C(=C/c2ccc3ccccc3c2O)NC(=S)N1c1ccccc1 | ERBB2 | enzyme activity, inhibitor, ELISA | – | – | 0.197 µM
COc1cc2c(N)nc(N3CCN(C(=O)OCC(C)(C)O)CC3)nc2c(OC)c1OC | SLC18A2 | transporter uptake, inhibitor | – | – | 0.022 µM
[H]/N=C(/N)c1ccc(NCc2nc3cc(C(=O)N(CCC(=O)O)c4ccccn4)ccc3n2C)cc1 | Plasminogen (PLG, Homo sapiens, UniProt P00747) | enzyme activity, inhibitor, absorbance | – | – | 1.7 µM
OC1(c2ccc(-c3ccnc4[nH]cc(F)c34)cc2)CCNC1 (stereo not shown) | LATS1 | enzyme activity, inhibitor, radiometric | – | – | 0.011 µM
C=CCCCNc1c2c([nH]c(=O)c1C(=O)OCC)CCC2 | gag-pol reverse transcriptase | enzyme activity, inhibitor | – | – | > 100 µM
Cc1cc(-c2ccnc3[nH]cc(F)c23)cc(F)c1[C@@]1(O)[C@H](C)CN(C2COC2)C[C@@H]1C | LATS1 | enzyme activity, inhibitor, radiometric | – | – | 0.0059 µM
Clc1ccc2c(c1)C(N1CCNCC1)=Nc1ccccc1O2 | SLC18A2 | transporter uptake, inhibitor | – | – | 8.5 µM
